Measured values as given in the RNAGym collection of RNA variant scans (doi:10.1126/science.aae0568).
Fewer inactive variants are shown than the library holds.

B1: tRNA (parent)
chain: GUUCCGUUGGCGUAAUGGUAACGCGUCUCCCUCCUAAGGAGAAGACUGCGGGUUCGAGUCCCGUACGGAACG

Variants of: B1
Assay: yeast fitness relative to wild type (ratio to wild type); higher = fitter; tRNA-Arg(CCU), competitive growth, 37 C, YPD
How it was run: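 Start and end populations of a pooled competition were compared by 100-nucleotide paired-end sequencing of gene amplicons. The Saccharomyces cerevisiae strains carried tRNA-Arg(CCU) gene variants at the native genomic locus, synthesised with a 3% per-site mutation rate at 69 sites, and competed in YPD at 37°C for 24 hours in six parallel replicates. Darwinian fitness relative to wild type was based on the change in genotype frequencies. Genotypes required ≥ 100 starting reads, and estimates < 0.5 were set to 0.5.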

| Variant | yeast fitness |
| --- | --- |
| GUUCCGUUGGCGUAAUGGUAACGCGUCACCGUCCUAAGGAGAAGACUGCGGGUUAGAGUCCCGUACGCAACG [U28A C31G C55A G68C] | ≤ 0.5 |
| GUUCCGUUGGCGUAAUGGUAACGCGUCACCUUCCUAAGGAGAAGACUGCGGGUUCGAGUCCCGUAAGGAACG [U28A C31U C66A] | ≤ 0.5 |
| GUUCCGUUGGCGUAAUGGUAACGCGUCACCCUACUAAGGAGAAGACUGCGGAUUCGAGUCCCGUACGGAACG [U28A C33A G52A] | ≤ 0.5 |
| GUUCCGUUGGCGUAAUGGUAACGCGUCACCCUGCUUAGGGGAAGACUGCGGGUCCGAGUCCCGUUCGGAACG [U28A C33G A36U A40G U54C A65U] | ≤ 0.5 |
| GUUCCGUUGGCGUAAUGGUAACGCGUCACCCUGCUAAGGAGACGACUGCGGGUUCGCGUCCCGUACAGUACG [U28A C33G A43C A57C G67A A69U] | ≤ 0.5 |
| GUUCCGUUGGCGUAAUGGUAACGCGUCACCCUUCUAAGGAGAAGACUGCGGGUUGGAGUCCCGUACGGAACG [U28A C33U C55G] | ≤ 0.5 |
| GUUCCGUUGGCGUAAUGGUAACGCGUCACCCUCGUAAGGAGAAGACUGCGGGUUCGAGUCCCGUACGGAACG [U28A C34G] | 0.707 |
| GUUCCGUUGGCGUAAUGGUAACGCGUCACCCUCUUAAGGUGAAGUCUGCGGGUUCGAGUCCCGUAUGGAACG [U28A C34U A40U A45U C66U] | ≤ 0.5 |
| GUUCCGUUGGCGUAAUGGUAACGCGUCACCCUCUUAAGGAGAAGACUGCGGGUUCGGGUCCCGUAUGGAACG [U28A C34U A57G C66U] | ≤ 0.5 |
| GUUCCGUUGGCGUAAUGGUAACGCGUCACCCUCUUAAGGAGAAGACUGCGGAUUCGAGCCCCGUAUGGAACG [U28A C34U G52A U59C C66U] | ≤ 0.5 |
| GUUCCGUUGGCGUAAUGGUAACGCGUCACCCUCCUAAGGAGAAGAAUGCGGGUUCGAGUCCCGUACGGAACG [U28A C46A] | 0.846 |
| GUUCCGUUGGCGUAAUGGUAACGCGUCACCCUCCUAAGGAGAAGAGUGCGGGUUCGAGUCCCGUACGGAACG [U28A C46G] | 0.76 |
| GUUCCGUUGGCGUAAUGGUAACGCGUCACCCUCCUAAGGAGAAGAUUGCGGGUUCGAGUCCCGUACGGAGCG [U28A C46U A70G] | 0.634 |
| GUUCCGUUGGCGUAAUGGUAACGCGUCACCCUCCUAAGGAGAAGACUGGGGGUUCGGGUCCCGUACGGAACG [U28A C49G A57G] | ≤ 0.5 |
| GUUCCGUUGGCGUAAUGGUAACGCGUCACCCUCCUAAGGAGAAGACUGCGGGUUAGAGUCCCGUACGGAACG [U28A C55A] | 0.52 |
| GUUCCGUUGGCGUAAUGGUAACGCGUCACCCUCCUAAGGAGAAGACUGCGGGUUGGAGUCCCGUACGGAACG [U28A C55G] | 0.537 |
| GUUCCGUUGGCGUAAUGGUAACGCGUCACCCUCCUAAGGAGAAGACUGCGGGUUGGAGUCCCGUACGGAGCG [U28A C55G A70G] | ≤ 0.5 |
| GUUCCGUUGGCGUAAUGGUAACGCGUCACCCUCCUAAGGAGAAGACUGCGGGUUGGAGUCCGGUACGGAACG [U28A C55G C62G] | ≤ 0.5 |
| GUUCCGUUGGCGUAAUGGUAACGCGUCACCCUCCUAAGGAGAAGACUGCGGGUUUGAGUCCCGUACGGAACG [U28A C55U] | 0.739 |

| Variant | yeast fitness |
| --- | --- |
| GUUCCGUUGGCGUAAUGGUAACGCGUCACCCUCCUAAGGAGAAGACUGCGGGUUCGAGUACCGUACGGAACG [U28A C60A] | 0.535 |
| GUUCCGUUGGCGUAAUGGUAACGCGUCACCCUCCUAAGGAGAAGACUGCGGGUUCGAGUGCCGUACGGAACG [U28A C60G] | 0.572 |
| GUUCCGUUGGCGUAAUGGUAACGCGUCACCCUCCUAAGGAGAAGACUGCGGGUUCGAGUGCCGUAGGGGACG [U28A C60G C66G A69G] | ≤ 0.5 |
| GUUCCGUUGGCGUAAUGGUAACGCGUCACCCUCCUAAGGAGAAGACUGCGGGUUCGAGUCCCGUAUGGAACG [U28A C66U] | 0.796 |
| GUUCCGUUGGCGUAAUGGUAACGCGUCACCCUCCUAAGAAGAAGACUGCGGGUUCGAGUCCCGGACGGAACG [U28A G39A U64G] | ≤ 0.5 |
| GUUCCGUUGGCGUAAUGGUAACGCGUCACCCUCCUAAGGAAAAGACUGCGGGUUCAAGUCCUGUACGGAACG [U28A G41A G56A C62U] | ≤ 0.5 |
| GUUCCGUUGGCGUAAUGGUAACGCGUCACCCUCCUAAGGAAAAGACUGCGGGUUCGAGUCCCGUACAGAACG [U28A G41A G67A] | ≤ 0.5 |
| GUUCCGUUGGCGUAAUGGUAACGCGUCACCCUCCUAAGGAGAAAACUGCGGGUUCGAGUCCCGUACGAAACG [U28A G44A G68A] | 0.544 |
| GUUCCGUUGGCGUAAUGGUAACGCGUCACCCUCCUAAGGAGAAGACUCCGGGUUCGAGUCCCGUACGGUUCG [U28A G48C A69U A70U] | ≤ 0.5 |
| GUUCCGUUGGCGUAAUGGUAACGCGUCACCCUCCUAAGGAGAAGACUCCGGGUUCGAGUCCCGUACGGACCG [U28A G48C A70C] | ≤ 0.5 |
| GUUCCGUUGGCGUAAUGGUAACGCGUCACCCUCCUAAGGAGAAGACUGCGAGUUCGUGUCCCGUACGGAACG [U28A G51A A57U] | 0.598 |
| GUUCCGUUGGCGUAAUGGUAACGCGUCACCCUCCUAAGGAGAAGACUGCGCGUUCGCGUCCCGUACGGAACG [U28A G51C A57C] | 0.53 |
| GUUCCGUUGGCGUAAUGGUAACGCGUCACCCUCCUAAGGAGAAGACUGCGGCUUCGAGUCCCGUACGGAACG [U28A G52C] | ≤ 0.5 |
| GUUCCGUUGGCGUAAUGGUAACGCGUCACCCUCCUAAGGAGAAGACUGCGGGUUCCAGUCCCGUACGGAACG [U28A G56C] | ≤ 0.5 |
| GUUCCGUUGGCGUAAUGGUAACGCGUCACCCUCCUAAGGAGAAGACUGCGGGUUCCAGUCCCGUACUGAACG [U28A G56C G67U] | 0.525 |
| GUUCCGUUGGCGUAAUGGUAACGCGUCACCCUCCUAAGGAGAAGACUGCGGGUUCGAGUCCCCUACGGAACG [U28A G63C] | 0.624 |
| GUUCCGUUGGCGUAAUGGUAACGCGUCACCCUCCUAAGGAGAAGACUGCGGGUUCGAGUCCCGUACCGAACG [U28A G67C] | 0.774 |
| GUUCCGUUGGCGUAAUGGUAACGCGUCACCCUCCUAAGGAGAAGACUGCGGGUUCGAGUCCCGUACGAAACG [U28A G68A] | 0.581 |
| GUUCCGUUGGCGUAAUGGUAACGCGUCACCCCCCUAAGGAGAAGACUGGGGAUUCGAGUCCCGUACGGAACG [U28A U32C C49G G52A] | ≤ 0.5 |
